# CHOP inhibitor: inhibitors of CHOP promoter induction, primary screen, cell-based, unfolded protein response, luciferase reporter; 220,000 tested, 3.8% active; inhibition, % at 10 µM; CHO-K1 CHOP-promoter luciferase, tunicamycin-induced, 15-18 h; AID 2732, 2010;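 active = compounds that reduced the stress-induced luciferase reporter signal by more than about 70% of percent inhibition, limit read from the data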;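 also: 0% = tunicamycin plus vehicle and 100% = wells without tunicamycin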
# CHOP UPR activ: activators of apoptotic CHOP UPR arm, primary screen, cell-based, CHO-CHOP luciferase reporter, luminescence, uHTS; AID 449763, 2010; activation, % at 10 µM; UPR activation; percent of tunicamycin response over DMSO baseline; 330,000 tested, 0.34% active;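 active = at 10 µM dose, activation of 40% or more, normalized to positive control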;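 also: 100% = tunicamycin at 10 µg/mL and 0% = DMSO alone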
#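 assay system = CHO CHOP reporter cells | amount = 500 CHO-CHOP cells per well | buffer or medium = F12 with 10% FBS | incubation = 16-18 h cell attachment, then 6 h compound exposure, 37 °C | detection = luminescence read with Steady-Glo | read-out = percent activation relative to tunicamycin control | controls = tunicamycin high control, DMSO low control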
# Dynein cargo inh: inhibitors of GR-EGFP nuclear translocation, primary screen, dynein cargo transport inhibitor project, imaging, high-content, 3617.4 mouse cells; test concentration mostly 20 µM; stimulated with dexamethasone, 1 µM; hits give low values; z-score, hits read low; 220,000 tested, 0.47% active; AID 1381, 2008;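 active = plate z-score of nuclear minus cytoplasmic receptor signal below a set negative limit, without overly bright fluorescence or cell loss, cut at about -3.5 in these data, passing the limit was not always enough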;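 also: z-score of nuclear minus cytoplasmic ring GR-EGFP intensity difference per well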
#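 Buffer or medium: tet-free medium with charcoal-stripped serum / Also added: dexamethasone agonist, 1.0 µM final, for 30 min / Timing: induction 48 h, compound 1 h, agonist 30 min / Measured by: high-content fluorescence imaging after fixation / Read-out: nuclear-to-cytoplasmic GR-EGFP distribution per well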
# UPR XBP1 act: activators of adaptive XBP1 UPR arm, primary screen, cell-based, CHO-XBP1 luciferase reporter, luminescence, uHTS; IRE1-XBP1 UPR activation; percent of tunicamycin response, DMSO as zero; activation, % at 20 µM; 330,000 tested, 0.33% active;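 active = versus positive control, 20 µM dose yields 30% or more activation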;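 also: 100% = tunicamycin at 10 µg/mL and 0% = DMSO only wells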
#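 incubation = overnight seeding at 37 °C, 6 h compound treatment at 37 °C | assay system = CHO-XBP1 cells stably carrying IRE1-XBP1-driven luciferase reporter | input = 1000 cells per well | detection = luciferase luminescence | dosing = single point, 20 µM final compound, 1% DMSO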
# T cruzi inh: inhibitors of intracellular T. cruzi growth, primary screen, luminescence, NIH3T3 host cells. T. cruzi beta-gal in NIH3T3, 90 h. inhibition, % (test concentration not listed). 300,000 tested, 1.4% active. AID 1885, 2009;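 active = mean inhibition across valid replicates above about 55%, limit read from the data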;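 also: signal also drops with host cell toxicity which is not excluded here; 0% = plate median of DMSO wells and 100% = zero luminescence signal; higher percent means less beta-gal luminescence so fewer parasites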
#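 Material: NIH/3T3 host cells with β-galactosidase reporter T. cruzi; Input: 5,000 host fibroblasts per well; Medium: DMEM, 2% fetal bovine serum; Compound: 50 nL DMSO compound solution per well; Schedule: 3 h host attachment, then at least 90 h co-culture; Detection: luminescent β-galactosidase signal after 60 min lysis.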
# Lmaj promast: Leishmania major promastigote growth inhibition, primary screen | 200,000 tested, 9% active | Leishmania major promastigotes, resazurin fluorescence viability | inhibition, % at 10 µM; in the data active = inhibition above about 50%;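 also: promastigotes grown with compound for 44 hours at 28 °C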
# Starred values were filed as active, the others as inactive; / = no result given. This is one part of a sample in which hits are shown more often than they occur.
SMILES,CHOP inhibitor,CHOP UPR activ,Dynein cargo inh,UPR XBP1 act,T cruzi inh,Lmaj promast
COc1ccc(C(CNC(=O)CSc2ccc(Br)cc2C)N2CCOCC2)cc1 (stereo not drawn),/,0,/,-2,3,/
COc1ccc(C(=O)C2CCCN(Cc3nc4ccccc4nc3C)C2)cc1OC (stereo not drawn),21,-1,0.36,1,14,80*
CSc1cccc(NC(=S)N(CCCN2CCCC2)Cc2cccs2)c1,34,2,-0.95,-1,-2,99*
CNCCOc1ccccc1-c1ccccc1,4,0,-0.38,-1,3,4
CC1(C2CC2)NC(=O)N(CC(=O)N2CCN(c3ccccc3)CC2)C1=O (stereo not drawn),/,2,/,-2,/,/
COc1ccc(C(=O)Nc2cccc(/C=C(\CCC(=O)O)c3nc4ccccc4s3)c2)cc1,83*,1,-0.86,-1,-2,/
CCC(C)Sc1ccc(-c2nc3ccc(C)cn3c2NC2CCCCC2)cc1 (stereo not drawn),/,4,/,15,72*,/
Cc1ccc(CNC(=O)C(=O)NCC2OCCCN2S(=O)(=O)c2ccc(F)cc2)cc1 (stereo not drawn),/,0,/,-2,1,/
CC(=O)Nc1sc(N/N=C/c2ccc(C)cc2)nc1-c1ccc(C)cc1,17,8,-1,15,-17,/
Cc1cc(C(N)=O)nn1-c1c(Cl)cc(Cl)cc1Cl,-7,0,0.018,1,-30,/
Cc1ccc(S(=O)(=O)N2CCCCC2)cc1C(=O)NCCCN1CCOCC1,/,1,/,-5,-4,/
O=C(Nc1ccc(F)cc1)NC1CCN(Cc2ccccc2)CC1,5,2,1.1,0,60*,55*
CCOC(=O)c1c(C)oc2c1c(C=NCc1ccccn1)c(O)c1ccccc12,82*,/,-0.76,/,/,98*
COc1ccccc1N1CCN(/N=C/C(Cl)=C/c2ccccc2)CC1,39,5,0.54,5,12,/
NC(=O)C1CN(C(=O)c2nn(Cc3ccccc3)c(=O)c3ccccc23)c2ccccc2O1 (stereo not drawn),/,0,/,-2,/,/
Cc1ccccc1C(=O)N1CCC(C(=O)Nc2cc(C(F)(F)F)ccc2N2CCCC2)CC1,/,0,/,-2,2,/
Cc1ccc(OCCN2CCN(c3nc(NCc4ccco4)c4ccccc4n3)CC2)cc1,51,2,0.037,-2,70*,99*
O=C(N/N=C/c1ccc(O)cc1)Nc1cccc2nsnc12,55,2,-0.55,16,62*,54*
CC1(C)N=C(SCC(=O)Nc2ccc(Cl)cc2Cl)C(c2ccccc2)=N1,76*,0,-1.1,-1,6,7
CC1(C)CC(=O)C2=C(C1)N(CCN1CCOCC1)C1=C(C(=O)CC(C)(C)C1)C2c1cccc(Cl)c1,6,-2,-0.41,-3,11,61*
CCOC(=O)c1[nH]c2ccc(OC)cc2c1NS(=O)(=O)c1ccc(OC)cc1OC,2,-1,-0.21,-2,6,13
O=C(Nc1nc(-c2ccccc2)c(-c2ccccc2)s1)c1ccc(S(=O)(=O)N2CCCCC2)cc1,41,3,0.17,0,3,99*
Cc1ccc(C(=O)Nc2ccc3cn[nH]c3c2)cc1S(=O)(=O)N1CCCCC1,37,5,0.75,5,-15,50*
CC(=O)n1cc([C@H]2C=C(C(=O)N3CCN(Cc4ccccc4)CC3)O[C@@H](OCCCCO)C2)c2ccccc21,4,0,2.1,-3,32,11
CN(C)c1oc(-c2ccccc2Cl)nc1P(=O)(c1ccccc1)c1ccccc1,21,-2,0.078,-2,14,96*
SMILES,CHOP inhibitor,CHOP UPR activ,Dynein cargo inh,UPR XBP1 act,T cruzi inh,Lmaj promast
CN1CCN(S(=O)(=O)c2ccc(Br)c3nsnc23)CC1,-13,-1,0.11,-2,-3,-4
COC(=O)c1ccc(CN(c2ccc(C(=O)O)c(O)c2)S(=O)(=O)c2ccc(Cl)c([N+](=O)[O-])c2)cc1,/,/,/,/,-3,/
O=C(CN1C(=O)COc2ccccc21)N1CCN(C2CCCCC2)CC1,/,-2,/,-2,-7,/
Cc1ccc(OCC(=O)Nc2ccc(C)c(S(=O)(=O)N3CCCCCC3)c2)c([N+](=O)[O-])n1,65,-1,0.21,-1,30,64*
CC(=O)Nc1ccc(S(=O)(=O)Nc2cccc3cccnc23)cc1,/,-1,/,0,-1,/
c1ccc(CC2CCN(C3=Nc4cccc5cccc3c45)CC2)cc1,88*,5,0.17,1,66*,100*
CC[n+]1ccccc1/C=C/Nc1ccccc1,5,-2,-1.2,-2,5,-2
COc1cc2c(cc1NC(=O)CSc1nc3cc(Cl)ccc3s1)oc1ccccc12,28,6,1.8,2,8,51*
CC(C)(C)NCC(O)CON=C1c2ccccc2-c2ccccc21 (stereo not drawn),-8,2,2.6,1,24,99*
OCC1(Cc2ccccc2Cl)CCN(C/C=C/c2ccccc2)CC1,29,1,-0.54,-2,17,88*
O=C1S/C(=C\c2ccccc2)C(=O)N1CC(O)Cn1c2ccccc2c2ccccc21 (stereo not drawn),16,/,1.9,/,58*,27
CCOC(=O)c1nc(Nc2ccc(N3CCC(C)CC3)cc2)c2ccccc2n1,-19,-1,-0.86,2,49,53*
S=C(Nc1ccc(Oc2ccccc2)cc1)N1CCN(c2ccccn2)CC1,27,-3,1.2,-1,-8,0
COc1ccc(C=C2C=C(C(C)(C)C)C(=O)C(C(C)(C)C)=C2)cc1OC,/,-12,/,-14,75*,/
Cc1ccc(N=Nc2ccc(O)c3ncccc23)cc1,31,/,-0.46,/,57*,100*
COC(=O)c1cc2nc(-c3ccc(C)cc3)cc(C(F)(F)F)n2n1,-24,-2,-0.95,0,-11,-5
COc1cc(SC)ccc1C(=O)NCCOc1c(C)cc(C)cc1C,91*,0,-0.75,0,27,3
COc1ccc(NC(=O)OCCn2c([N+](=O)[O-])cnc2C)cc1,34,0,0.032,0,1,54*
